Inhibition data for 2 molecules are collected here from PubChem BioAssay AID504513 (The Scripps Research Institute Molecular Screening Center, 2011).

Assay in all cases: competitive ABPP of PAFAH2 versus anti-target hydrolases – cell lysate, fluorescence, gel-based ABPP, BW5147 T-cell proteome, powder samples, late-stage follow-up (AID 504513);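 further: 0% = DMSO-only band intensity and 100% = blank gel background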
Assay [1] deals with ABHD11. The conditions noted are these: BW5147 mouse T-cell proteome, FP-Rh gel ABPP, stronger effect = higher value. Summed up:
(§1)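 System – mouse BW5147 T-cell soluble lysate · Input – 1 mg/mL soluble protein · Reagent – FP-Rh probe at 2 µM · Compound dosing – 0.02, 0.2 or 1 µM compound · Times – 30 min compound, 30 min probe at 25 °C · Signal – in-gel fluorescence of probe-labelled bands, integrated optical density · Read-out – percent band labelling lost versus DMSO control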

Assay [2] relates to APEH. To be noted: BW5147 mouse T-cell proteome, FP-Rh gel ABPP, stronger effect = higher value. The method in brief:
as §1

The test system of assay [3] is ESD. To be noted: BW5147 mouse T-cell proteome, FP-Rh gel ABPP, stronger effect = higher value. The method in brief: as §1
Assay [4] relates to LYPLA1. To be noted: BW5147 mouse T-cell proteome, FP-Rh gel ABPP, stronger effect = higher value. The method in brief:
as §1

In assay [5] the target is Platelet-activating factor acetylhydrolase 2, cytoplasmic (Mus musculus) (UniProt Q8VDG7). To be noted: FP-Rh gel ABPP, stronger effect = higher value. Summed up: as §1
Platelet-activating factor acetylhydrolase 2, cytoplasmic (Mus musculus), sequence (Q8VDG7 whole entry, looked up): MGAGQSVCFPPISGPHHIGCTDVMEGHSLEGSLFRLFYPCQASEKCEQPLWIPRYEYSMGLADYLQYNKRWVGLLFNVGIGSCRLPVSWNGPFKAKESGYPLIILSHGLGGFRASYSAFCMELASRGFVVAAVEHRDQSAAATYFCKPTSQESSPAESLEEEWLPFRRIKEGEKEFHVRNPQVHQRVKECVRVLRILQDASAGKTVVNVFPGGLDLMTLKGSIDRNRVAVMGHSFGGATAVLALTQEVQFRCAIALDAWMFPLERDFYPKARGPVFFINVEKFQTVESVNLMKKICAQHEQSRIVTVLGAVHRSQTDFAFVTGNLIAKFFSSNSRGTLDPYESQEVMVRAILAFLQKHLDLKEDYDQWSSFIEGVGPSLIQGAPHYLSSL

The source made the active and inactive calls.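 How the source made its calls: active means PAFAH2 inhibition at least 50% at 0.2 µM with under 50% on each related off-target enzyme; inactive means the rest, including PAFAH2 hits that also hit off-targets.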

For `O=C(n1ccnn1)n1c2ccccc2c2ccccc21`, the inhibition (usually the share of the control response that was lost under treatment) in assay [1] (at 1 µM) was 0% (inactive); in assay [1] (inhibition, at 0.02 µM) it was 0%; in assay [1] (inhibition, at 0.2 µM) it was 0%; in assay [2] (at 1 µM), 0% (inactive); in assay [2] (inhibition, at 0.02 µM), 0%; in assay [2] (inhibition, at 0.2 µM) it was 0%. Further, the inhibition is 0% (inactive) in assay [3] (at 1 µM); 0% in assay [3] (inhibition, at 0.02 µM); 0% in assay [3] (inhibition, at 0.2 µM); 0% (inactive) in assay [4] (at 1 µM); 0% in assay [4] (inhibition, at 0.02 µM); 0% in assay [4] (inhibition, at 0.2 µM). The inhibition was 0% (inactive) in assay [5] (PAFAH2, at 1 µM); 0% in assay [5] (PAFAH2, inhibition, at 0.02 µM); 0% in assay [5] (PAFAH2, inhibition, at 0.2 µM).
`O=C(N1CCCCC1)n1ccnn1`: the inhibition in assay [1] (at 1 µM) is 50% (inactive); in assay [1] (inhibition, at 0.02 µM), 0%; in assay [1] (inhibition, at 0.2 µM), 0%; in assay [2] (at 1 µM), 0% (inactive); in assay [2] (inhibition, at 0.02 µM), 0%; in assay [2] (inhibition, at 0.2 µM), 0%. For the same molecule, the inhibition in assay [3] (at 1 µM) was 0% (inactive); in assay [3] (inhibition, at 0.02 µM), 0%; in assay [3] (inhibition, at 0.2 µM), 0%; in assay [4] (at 1 µM) it was 0% (inactive); in assay [4] (inhibition, at 0.02 µM), 0%; in assay [4] (inhibition, at 0.2 µM) it was 0%. The inhibition in assay [5] (PAFAH2, at 1 µM) was 50% (inactive); in assay [5] (PAFAH2, inhibition, at 0.02 µM) it was 0%; in assay [5] (PAFAH2, inhibition, at 0.2 µM) it was 0%.
